System: Fibroblast
Experiment: Multiplex assay against human fibroblast
Format: toxicity, cell-based
Outline: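 Four dyes were applied at seeding to live cells: Hoechst33342, BioTracker Green Microtubule Cytoskeleton Dye, MitoTracker Red and Annexin V Alexa Fluor 680. Imaging after compound addition used a CQ1 microscope at 37°C and 5% CO2. CellPathfinder machine-learning gating then sorted cells into Hoechst high-intensity objects or normal cells, normal cells into healthy, pyknosed or fragmented nuclei, and pyknosed cells into mitotic or apoptotic, with tubulin, mitochondrial-mass and membrane-permeability phenotypes given as per cents of healthy-nucleus cells.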

[1] = 12 h, 1 µM, compound concentration 1 uM, replicate 1
[2] = 12 h, 1 µM, compound concentration 1 uM, replicate 2
[3] = 12 h, 10 µM, compound concentration 10 uM, replicate 1
[4] = 12 h, 10 µM, compound concentration 10 uM, replicate 2
[5] = 24 h, 1 µM, compound concentration 1 uM, replicate 1
[6] = 24 h, 1 µM, compound concentration 1 uM, replicate 2
[7] = 24 h, 10 µM, compound concentration 10 uM, replicate 1
[8] = 24 h, 10 µM, compound concentration 10 uM, replicate 2
[9] = 48 h, 1 µM, compound concentration 1 uM, replicate 1
[10] = 48 h, 1 µM, compound concentration 1 uM, replicate 2
[11] = 48 h, 10 µM, compound concentration 10 uM, replicate 1
[12] = 48 h, 10 µM, compound concentration 10 uM, replicate 2

O=C1NCN(c2ccccc2)C12CCN(CCCOc1ccc(F)cc1)CC2 [SPIRAMIDE]
Population Apoptotic (%) [1]: 75%
Population Fragmented Nuclei (%) [1]: 40%
Population Healthy Nuclei (%) [1]: 31%
Population Hoechst High Intensity Objects (%) [1]: 15%
Population Membrane Permeable-Phenotype (%) [1]: 22%
Population Mitochondria Different-Phenotype (%) [1]: 11%
Population Mitotic Cells (%) [1]: 24%
Population Normal (%) [1]: 84%
Population Pyknosed Nuclei (%) [1]: 28%
Population Tubulin-Different-Phenotype (%) [1]: 33%
Total Cell Count [1]: 136
Population Apoptotic (%) [2]: 0%
Population Fragmented Nuclei (%) [2]: 10%
Population Healthy Nuclei (%) [2]: 88%
Population Hoechst High Intensity Objects (%) [2]: 7%
Population Membrane Permeable-Phenotype (%) [2]: 0%
Population Mitochondria Different-Phenotype (%) [2]: 10%
Population Mitotic Cells (%) [2]: 100%
Population Normal (%) [2]: 92%
Population Pyknosed Nuclei (%) [2]: 1%
Population Tubulin-Different-Phenotype (%) [2]: 6%
Total Cell Count [2]: 74
Population Apoptotic (%) [3]: 66%
Population Fragmented Nuclei (%) [3]: 25%
Population Healthy Nuclei (%) [3]: 44%
Population Hoechst High Intensity Objects (%) [3]: 13%
Population Membrane Permeable-Phenotype (%) [3]: 6%
Population Mitochondria Different-Phenotype (%) [3]: 54%
Population Mitotic Cells (%) [3]: 33%
Population Normal (%) [3]: 86%
Population Pyknosed Nuclei (%) [3]: 30%
Population Tubulin-Different-Phenotype (%) [3]: 82%
Total Cell Count [3]: 162
Population Apoptotic (%) [4]: 50%
Population Fragmented Nuclei (%) [4]: 3%
Population Healthy Nuclei (%) [4]: 88%
Population Hoechst High Intensity Objects (%) [4]: 8%
Population Membrane Permeable-Phenotype (%) [4]: 2%
Population Mitochondria Different-Phenotype (%) [4]: 27%
Population Mitotic Cells (%) [4]: 50%
Population Normal (%) [4]: 91%
Population Pyknosed Nuclei (%) [4]: 7%
Population Tubulin-Different-Phenotype (%) [4]: 12%
Total Cell Count [4]: 91
Population Apoptotic (%) [5]: 57%
Population Fragmented Nuclei (%) [5]: 31%
Population Healthy Nuclei (%) [5]: 45%
Population Hoechst High Intensity Objects (%) [5]: 13%
Population Membrane Permeable-Phenotype (%) [5]: 25%
Population Mitochondria Different-Phenotype (%) [5]: 5%
Population Mitotic Cells (%) [5]: 42%
Population Normal (%) [5]: 86%
Population Pyknosed Nuclei (%) [5]: 22%
Population Tubulin-Different-Phenotype (%) [5]: 44%
Total Cell Count [5]: 132
Population Apoptotic (%) [6]: 0%
Population Fragmented Nuclei (%) [6]: 7%
Population Healthy Nuclei (%) [6]: 89%
Population Hoechst High Intensity Objects (%) [6]: 6%
Population Membrane Permeable-Phenotype (%) [6]: 2%
Population Mitochondria Different-Phenotype (%) [6]: 7%
Population Mitotic Cells (%) [6]: 100%
Population Normal (%) [6]: 93%
Population Pyknosed Nuclei (%) [6]: 3%
Population Tubulin-Different-Phenotype (%) [6]: 7%
Total Cell Count [6]: 76
Population Apoptotic (%) [7]: 70%
Population Fragmented Nuclei (%) [7]: 20%
Population Healthy Nuclei (%) [7]: 60%
Population Hoechst High Intensity Objects (%) [7]: 16%
Population Membrane Permeable-Phenotype (%) [7]: 10%
Population Mitochondria Different-Phenotype (%) [7]: 44%
Population Mitotic Cells (%) [7]: 29%
Population Normal (%) [7]: 83%
Population Pyknosed Nuclei (%) [7]: 18%
Population Tubulin-Different-Phenotype (%) [7]: 85%
Total Cell Count [7]: 177
Population Apoptotic (%) [8]: 27%
Population Fragmented Nuclei (%) [8]: 3%
Population Healthy Nuclei (%) [8]: 78%
Population Hoechst High Intensity Objects (%) [8]: 6%
Population Membrane Permeable-Phenotype (%) [8]: 2%
Population Mitochondria Different-Phenotype (%) [8]: 21%
Population Mitotic Cells (%) [8]: 72%
Population Normal (%) [8]: 93%
Population Tubulin-Different-Phenotype (%) [8]: 10%
Total Cell Count [8]: 118
Population Apoptotic (%) [9]: 60%
Population Fragmented Nuclei (%) [9]: 36%
Population Healthy Nuclei (%) [9]: 45%
Population Hoechst High Intensity Objects (%) [9]: 14%
Population Membrane Permeable-Phenotype (%) [9]: 32%
Population Mitochondria Different-Phenotype (%) [9]: 5%
Population Mitotic Cells (%) [9]: 40%
Population Normal (%) [9]: 85%
Population Pyknosed Nuclei (%) [9]: 17%
Population Tubulin-Different-Phenotype (%) [9]: 34%
Total Cell Count [9]: 133
Population Apoptotic (%) [10]: 0%
Population Fragmented Nuclei (%) [10]: 15%
Population Healthy Nuclei (%) [10]: 83%
Population Hoechst High Intensity Objects (%) [10]: 5%
Population Membrane Permeable-Phenotype (%) [10]: 13%
Population Mitochondria Different-Phenotype (%) [10]: 0%
Population Mitotic Cells (%) [10]: 100%
Population Normal (%) [10]: 94%
Population Pyknosed Nuclei (%) [10]: 0%
Population Tubulin-Different-Phenotype (%) [10]: 36%
Total Cell Count [10]: 137
Population Apoptotic (%) [11]: 69%
Population Fragmented Nuclei (%) [11]: 31%
Population Healthy Nuclei (%) [11]: 59%
Population Hoechst High Intensity Objects (%) [11]: 22%
Population Membrane Permeable-Phenotype (%) [11]: 3%
Population Mitochondria Different-Phenotype (%) [11]: 47%
Population Mitotic Cells (%) [11]: 30%
Population Normal (%) [11]: 77%
Population Pyknosed Nuclei (%) [11]: 9%
Population Tubulin-Different-Phenotype (%) [11]: 80%
Total Cell Count [11]: 186
Population Apoptotic (%) [12]: 50%
Population Healthy Nuclei (%) [12]: 64%
Population Hoechst High Intensity Objects (%) [12]: 9%
Population Membrane Permeable-Phenotype (%) [12]: 8%
Population Mitochondria Different-Phenotype (%) [12]: 2%
Population Mitotic Cells (%) [12]: 50%
Population Normal (%) [12]: 90%
Population Pyknosed Nuclei (%) [12]: 3%
Population Tubulin-Different-Phenotype (%) [12]: 29%
Total Cell Count [12]: 123

Source: ChEMBL document CHEMBL4689842, “EUbOPEN Chemogenomics Library wave 1” (2021)
